Source: ChEMBL document CHEMBL1147868, “Synthesis of novel triazole derivatives as inhibitors of cytochrome P450 14alpha-demethylase (CYP51)” (2007)
Converted amounts (≈) assume the structure as drawn.

Legend:
Format in all cases: functional
Aspergillus fumigatus = test: Antifungal activity against Aspergillus fumigatus after 7 days by micro-broth dilution method; conditions: 168 h
Procedure, shortened: (§1)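 Clinical isolates supplied by a hospital were tested by NCCLS broth microdilution. Compounds were dissolved in DMSO, serially diluted in growth medium, inoculated and incubated at 35 C. Growth was read at 7 days for filamentous fungi. MIC80 was taken as the first well with about 80% less growth than the drug-free well.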

Candida tropicalis = test: Antifungal activity against Candida tropicalis after 7 days by micro-broth dilution method; conditions: 168 h
Procedure, shortened: (§2)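 Micro-broth dilution followed NCCLS methods, using an ATCC standard quality-control strain for C. parapsilosis and a clinical isolate for C. tropicalis. Compounds were dissolved in DMSO, serially diluted in growth medium and incubated at 35 C. MIC80 was the first well with about 80% growth reduction compared with the drug-free well.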

Candida albicans = test: Antifungal activity against Candida albicans ATCC Y0109 after 24 hrs by micro-broth dilution method
Procedure, shortened: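 An ATCC standard quality-control strain was included in each run of an NCCLS micro-broth dilution assay. Compounds were dissolved in DMSO, serially diluted in growth medium and incubated at 35 C. Reading was at 24 h, and MIC80 was the first well showing roughly 80% growth reduction versus the drug-free control.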

Microsporum = test: Antifungal activity against Microsporum gypseum after 7 days by micro-broth dilution method; conditions: 168 h; procedure, shortened: as §1
Candida parapsilosis = test: Antifungal activity against Candida parapsilosis ATCC 0306392 after 7 days by micro-broth dilution method; conditions: Lodderomyces parapsilosis, ATCC 0306392, 168 h; procedure, shortened: as §2
Fonsecaea compacta = test: Antifungal activity against Fonsecaea compacta after 7 days by micro-broth dilution method; conditions: 168 h; procedure, shortened: as §1
Trichophyton rubrum = test: Antifungal activity against Trichophyton rubrum after 7 days by microbroth dilution method; conditions: 168 h; procedure, shortened: as §1
Cryptococcus neoformans = test: Antifungal activity against Cryptococcus neoformans ATCC BLS108 after 72 hrs by micro-broth dilution method
Procedure, shortened: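 This ATCC standard quality-control strain was tested in every assay by NCCLS microdilution. Test agents were dissolved in DMSO and serially diluted in growth medium. Cultures were incubated at 35 C and read at 72 h. MIC80 was the first well with approximately 80% reduced growth relative to the drug-free well.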

| SMILES | MIC80 (Aspergillus fumigatus) [µg/mL] | MIC80 (Candida tropicalis) [µg/mL] | MIC80 (Candida albicans) [µg/mL] | MIC80 (Microsporum) [µg/mL] | MIC80 (Candida parapsilosis) [µg/mL] | MIC80 (Fonsecaea compacta) [µg/mL] | MIC80 (Trichophyton rubrum) [µg/mL] | MIC80 (Cryptococcus neoformans) [µg/mL] |
| --- | --- | --- | --- | --- | --- | --- | --- | --- |
| OC(Cn1cncn1)(Cn1cncn1)c1ccc(F)cc1F [FLUCONAZOLE] | 64 (≈ 209 µM) | 1 (≈ 3.27 µM) | 4 (≈ 13.1 µM) | 0.25 (≈ 0.816 µM) | 1 (≈ 3.27 µM) | 16 (≈ 52.2 µM) | 0.25 (≈ 0.816 µM) | 1 (≈ 3.27 µM) |
| O=C(Nc1ccc(N2CCN(CC(O)(Cn3cncn3)c3ccc(F)cc3F)CC2)c(F)c1)c1ccc(F)cc1 (centres undefined) | 1 (≈ 1.8 µM) | 0.0152 (≈ 0.0274 µM) | 0.0152 (≈ 0.0274 µM) | 0.0152 (≈ 0.0274 µM) | 0.0039 (≈ 0.00703 µM) | 0.0625 (≈ 0.113 µM) | 0.25 (≈ 0.451 µM) | 0.0152 (≈ 0.0274 µM) |
| COc1cc(C(=O)Nc2ccc(N3CCN(CC(O)(Cn4cncn4)c4ccc(F)cc4F)CC3)c(F)c2)cc(OC)c1OC (centres undefined) | 4 (≈ 6.38 µM) | 0.0625 (≈ 0.0997 µM) | 0.25 (≈ 0.399 µM) | 1 (≈ 1.6 µM) | 0.0625 (≈ 0.0997 µM) | 4 (≈ 6.38 µM) | > 64 | 1 (≈ 1.6 µM) |
| O=C(Nc1ccc(N2CCN(CC(O)(Cn3cncn3)c3ccc(F)cc3F)CC2)c(F)c1)c1ccccc1Cl (centres undefined) | 1 (≈ 1.75 µM) | 0.0152 (≈ 0.0266 µM) | 0.0152 (≈ 0.0266 µM) | 0.0152 (≈ 0.0266 µM) | 0.0152 (≈ 0.0266 µM) | 0.0625 (≈ 0.109 µM) | 0.0152 (≈ 0.0266 µM) | 0.25 (≈ 0.438 µM) |
| Cc1ccc(C(=O)Nc2ccc(N3CCN(CC(O)(Cn4cncn4)c4ccc(F)cc4F)CC3)c(F)c2)cc1 (centres undefined) | 1 (≈ 1.82 µM) | 0.0152 (≈ 0.0276 µM) | 0.0625 (≈ 0.114 µM) | 1 (≈ 1.82 µM) | 0.0152 (≈ 0.0276 µM) | 0.0625 (≈ 0.114 µM) | 0.0625 (≈ 0.114 µM) | 0.0625 (≈ 0.114 µM) |
| O=C(Nc1ccc(N2CCN(CC(O)(Cn3cncn3)c3ccc(F)cc3F)CC2)c(F)c1)c1ccc(Cl)cc1Cl (centres undefined) | 0.25 (≈ 0.413 µM) | 0.0625 (≈ 0.103 µM) | 0.25 (≈ 0.413 µM) | 0.0039 (≈ 0.00644 µM) | 0.0152 (≈ 0.0251 µM) | 0.25 (≈ 0.413 µM) | 0.0625 (≈ 0.103 µM) | 0.0625 (≈ 0.103 µM) |
| CC(C)(C)c1ccc(C(=O)Nc2ccc(N3CCN(CC(O)(Cn4cncn4)c4ccc(F)cc4F)CC3)c(F)c2)cc1 (centres undefined) | 4 (≈ 6.75 µM) | 0.25 (≈ 0.422 µM) | 1 (≈ 1.69 µM) | 0.25 (≈ 0.422 µM) | 0.0625 (≈ 0.105 µM) | 0.25 (≈ 0.422 µM) | 4 (≈ 6.75 µM) | 0.25 (≈ 0.422 µM) |
| CC(C)c1ccc(C(=O)Nc2ccc(N3CCN(CC(O)(Cn4cncn4)c4ccc(F)cc4F)CC3)c(F)c2)cc1 (centres undefined) | 4 (≈ 6.91 µM) | 0.25 (≈ 0.432 µM) | 1 (≈ 1.73 µM) | 0.25 (≈ 0.432 µM) | 0.25 (≈ 0.432 µM) | 0.25 (≈ 0.432 µM) | 0.25 (≈ 0.432 µM) | 0.0625 (≈ 0.108 µM) |
| CCCCCc1ccc(C(=O)Nc2ccc(N3CCN(CC(O)(Cn4cncn4)c4ccc(F)cc4F)CC3)c(F)c2)cc1 (centres undefined) | 4 (≈ 6.59 µM) | 4 (≈ 6.59 µM) | 0.25 (≈ 0.412 µM) | 1 (≈ 1.65 µM) | 0.25 (≈ 0.412 µM) | 1 (≈ 1.65 µM) | 1 (≈ 1.65 µM) | 0.25 (≈ 0.412 µM) |
| O=C(Nc1ccc(N2CCN(CC(O)(Cn3cncn3)c3ccc(F)cc3F)CC2)c(F)c1)c1cccc(C(F)(F)F)c1 (centres undefined) | 4 (≈ 6.62 µM) | 0.25 (≈ 0.414 µM) | 0.25 (≈ 0.414 µM) | 0.0625 (≈ 0.103 µM) | 0.0152 (≈ 0.0251 µM) | 0.25 (≈ 0.414 µM) | 0.0625 (≈ 0.103 µM) | 0.25 (≈ 0.414 µM) |
| Cc1cccc(C(=O)Nc2ccc(N3CCN(CC(O)(Cn4cncn4)c4ccc(F)cc4F)CC3)c(F)c2)c1 (centres undefined) | 1 (≈ 1.82 µM) | 0.0152 (≈ 0.0276 µM) | 0.0625 (≈ 0.114 µM) | 0.0152 (≈ 0.0276 µM) | 0.0152 (≈ 0.0276 µM) | 0.25 (≈ 0.454 µM) | 0.0625 (≈ 0.114 µM) | 0.0625 (≈ 0.114 µM) |
| CCCc1ccc(C(=O)Nc2ccc(N3CCN(CC(O)(Cn4cncn4)c4ccc(F)cc4F)CC3)c(F)c2)cc1 (centres undefined) | 4 (≈ 6.91 µM) | 1 (≈ 1.73 µM) | 1 (≈ 1.73 µM) | 0.25 (≈ 0.432 µM) | 0.0625 (≈ 0.108 µM) | 0.25 (≈ 0.432 µM) | 0.25 (≈ 0.432 µM) | 1 (≈ 1.73 µM) |
| Cc1ccccc1C(=O)Nc1ccc(N2CCN(CC(O)(Cn3cncn3)c3ccc(F)cc3F)CC2)c(F)c1 (centres undefined) | 1 (≈ 1.82 µM) | 0.0152 (≈ 0.0276 µM) | 0.0625 (≈ 0.114 µM) | 0.0152 (≈ 0.0276 µM) | 0.0152 (≈ 0.0276 µM) | 0.25 (≈ 0.454 µM) | 0.0625 (≈ 0.114 µM) | 0.0625 (≈ 0.114 µM) |
